In ChEMBL document CHEMBL3046615, “Isolation of nematicidal compounds from Tagetes patula L. yellow flowers: structure-activity relationship studies against cyst nematode Heterodera zeae infective stage larvae” (2011):
Calls of active or inactive are those of the source. The rule behind the calls is not given here.

Legend:
Heterodera zeae [1] = test: Nematicidal activity against Heterodera zeae infective stage larvae assessed as nematode mortality at 1% under dark conditions measured 72 hr post dose by stereoscopic microscopy; format: functional
In short: (§1)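 Freshly hatched H. zeae second-stage juveniles, 100 per Petri plate, three replicates. Samples in MeOH, DMSO or water were tested in glass cavity blocks; petroleum ether samples were dried onto the block and larvae transferred on agar pieces. Percentages are dilutions of 30 mg/mL stocks (extracts/fractions) or 1 mg/mL stocks (pure compounds). Incubated at 28 ± 2 °C in light or dark box; mortality averaged over three replicates.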

Heterodera zeae [2] = test: Nematicidal activity against Heterodera zeae infective stage larvae assessed as nematode mortality at 1% under light conditions measured 5 to 60 min post dose by stereoscopic microscopy; format: functional, organism-based
In short: (§2)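 H. zeae freshly hatched second-stage juveniles, 100 per plate, three replicates, at 28 ± 2 °C under light or in a dark box. Dilutions are % of a stock: 30 mg/mL for extracts/fractions, 1 mg/mL for pure compounds. Methanol-, DMSO- or water-soluble samples were tested in glass cavity blocks. Petroleum ether-soluble samples were air-dried in the block and covered with agar pieces bearing cultured larvae. Mortality was followed over 5–60 min; each value is the mean of three experiments.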

Heterodera zeae [3] = test: Nematicidal activity against Heterodera zeae infective stage larvae assessed as nematode mortality at 1% under dark conditions measured 24 hr post dose by stereoscopic microscopy; format: functional; in short: as §1
Heterodera zeae [4] = test: Nematicidal activity against Heterodera zeae infective stage larvae assessed as nematode mortality at 0.25% under dark conditions measured 72 hr post dose by stereoscopic microscopy; format: functional; in short: as §1
Heterodera zeae [5] = test: Nematicidal activity against Heterodera zeae infective stage larvae assessed as nematode mortality at 0.5% under dark conditions measured 24 hr post dose by stereoscopic microscopy; format: functional; in short: as §1
Heterodera zeae [6] = test: Nematicidal activity against Heterodera zeae infective stage larvae assessed as nematode mortality at 0.125% under light conditions measured 48 hr post dose by stereoscopic microscopy; format: functional; in short: as §1
Heterodera zeae [7] = test: Nematicidal activity against Heterodera zeae infective stage larvae assessed as nematode mortality at 1% under dark conditions measured 48 hr post dose by stereoscopic microscopy; format: functional; in short: as §1
Heterodera zeae [8] = test: Nematicidal activity against Heterodera zeae infective stage larvae assessed as nematode mortality at 0.5% under light conditions measured 5 to 60 min post dose by stereoscopic microscopy; format: functional, organism-based; in short: as §2
Heterodera zeae [9] = test: Nematicidal activity against Heterodera zeae infective stage larvae assessed as nematode mortality at 5% under light conditions measured 5 to 60 min post dose by stereoscopic microscopy; format: functional, organism-based; in short: as §2
Heterodera zeae [10] = test: Nematicidal activity against Heterodera zeae infective stage larvae assessed as nematode mortality at 1% under dark conditions measured 5 to 60 min post dose by stereoscopic microscopy; format: functional, organism-based; in short: as §2
Heterodera zeae [11] = test: Nematicidal activity against Heterodera zeae infective stage larvae assessed as nematode mortality at 0.5% under light conditions measured 48 hr post dose by stereoscopic microscopy; format: functional; in short: as §1
Heterodera zeae [12] = test: Nematicidal activity against Heterodera zeae infective stage larvae assessed as nematode mortality at 1% under light conditions measured 72 hr post dose by stereoscopic microscopy; format: functional; in short: as §1
Heterodera zeae [13] = test: Nematicidal activity against Heterodera zeae infective stage larvae assessed as nematode mortality at 0.125% under dark conditions measured 5 to 60 min post dose by stereoscopic microscopy; format: functional, organism-based; in short: as §2
Heterodera zeae [14] = test: Nematicidal activity against Heterodera zeae infective stage larvae assessed as nematode mortality at 0.5% under dark conditions measured 5 to 60 min post dose by stereoscopic microscopy; format: functional, organism-based; in short: as §2
Heterodera zeae [15] = test: Nematicidal activity against Heterodera zeae infective stage larvae assessed as nematode mortality at 0.125% under dark conditions measured 72 hr post dose by stereoscopic microscopy; format: functional; in short: as §1
Heterodera zeae [16] = test: Nematicidal activity against Heterodera zeae infective stage larvae assessed as nematode mortality at 0.5% under light conditions measured 24 hr post dose by stereoscopic microscopy; format: functional; in short: as §1
Heterodera zeae [17] = test: Nematicidal activity against Heterodera zeae infective stage larvae assessed as nematode mortality at 0.125% under light conditions measured 72 hr post dose by stereoscopic microscopy; format: functional; in short: as §1
Heterodera zeae [18] = test: Nematicidal activity against Heterodera zeae infective stage larvae assessed as nematode mortality at 0.25% under dark conditions measured 24 hr post dose by stereoscopic microscopy; format: functional; in short: as §1
Heterodera zeae [19] = test: Nematicidal activity against Heterodera zeae infective stage larvae assessed as nematode mortality at 0.25% under dark conditions measured 5 to 60 min post dose by stereoscopic microscopy; format: functional, organism-based; in short: as §2
Heterodera zeae [20] = test: Nematicidal activity against Heterodera zeae infective stage larvae assessed as nematode mortality at 1% under light conditions measured 48 hr post dose by stereoscopic microscopy; format: functional; in short: as §1
Heterodera zeae [21] = test: Nematicidal activity against Heterodera zeae infective stage larvae assessed as nematode mortality at 0.25% under light conditions measured 5 to 60 min post dose by stereoscopic microscopy; format: functional, organism-based; in short: as §2
Heterodera zeae [22] = test: Nematicidal activity against Heterodera zeae infective stage larvae assessed as nematode mortality at 0.125% under light conditions measured 24 hr post dose by stereoscopic microscopy; format: functional; in short: as §1
Heterodera zeae [23] = test: Nematicidal activity against Heterodera zeae infective stage larvae assessed as nematode mortality at 2% under dark conditions measured 5 to 60 min post dose by stereoscopic microscopy; format: functional, organism-based; in short: as §2
Heterodera zeae [24] = test: Nematicidal activity against Heterodera zeae infective stage larvae assessed as nematode mortality at 0.5% under light conditions measured 72 hr post dose by stereoscopic microscopy; format: functional; in short: as §1
Heterodera zeae [25] = test: Nematicidal activity against Heterodera zeae infective stage larvae assessed as nematode mortality at 0.25% under dark conditions measured 48 hr post dose by stereoscopic microscopy; format: functional; in short: as §1
Heterodera zeae [26] = test: Nematicidal activity against Heterodera zeae infective stage larvae assessed as nematode mortality at 0.25% under light conditions measured 72 hr post dose by stereoscopic microscopy; format: functional; in short: as §1
Heterodera zeae [27] = test: Nematicidal activity against Heterodera zeae infective stage larvae assessed as nematode mortality at 0.125% under light conditions measured 5 to 60 min post dose by stereoscopic microscopy; format: functional, organism-based; in short: as §2
Heterodera zeae [28] = test: Nematicidal activity against Heterodera zeae infective stage larvae assessed as nematode mortality at 1% under light conditions measured 24 hr post dose by stereoscopic microscopy; format: functional; in short: as §1
Heterodera zeae [29] = test: Nematicidal activity against Heterodera zeae infective stage larvae assessed as nematode mortality at 0.125% under dark conditions measured 24 hr post dose by stereoscopic microscopy; format: functional; in short: as §1
Heterodera zeae [30] = test: Nematicidal activity against Heterodera zeae infective stage larvae assessed as nematode mortality at 2% under light conditions measured 5 to 60 min post dose by stereoscopic microscopy; format: functional, organism-based; in short: as §2
Heterodera zeae [31] = test: Nematicidal activity against Heterodera zeae infective stage larvae assessed as nematode mortality at 0.125% under dark conditions measured 48 hr post dose by stereoscopic microscopy; format: functional; in short: as §1
Heterodera zeae [32] = test: Nematicidal activity against Heterodera zeae infective stage larvae assessed as nematode mortality at 0.25% under light conditions measured 24 hr post dose by stereoscopic microscopy; format: functional; in short: as §1
Heterodera zeae [33] = test: Nematicidal activity against Heterodera zeae infective stage larvae assessed as nematode mortality at 5% under dark conditions measured 5 to 60 min post dose by stereoscopic microscopy; format: functional, organism-based; in short: as §2
Heterodera zeae [34] = test: Nematicidal activity against Heterodera zeae infective stage larvae assessed as nematode mortality at 0.5% under dark conditions measured 72 hr post dose by stereoscopic microscopy; format: functional; in short: as §1
Heterodera zeae [35] = test: Nematicidal activity against Heterodera zeae infective stage larvae assessed as nematode mortality at 0.25% under light conditions measured 48 hr post dose by stereoscopic microscopy; format: functional; in short: as §1
Heterodera zeae [36] = test: Nematicidal activity against Heterodera zeae infective stage larvae assessed as nematode mortality at 0.5% under dark conditions measured 48 hr post dose by stereoscopic microscopy; format: functional; in short: as §1

Row | Compound | mortality (Heterodera zeae [1]) [%] | Activity (Heterodera zeae [2]) | mortality (Heterodera zeae [3]) [%] | mortality (Heterodera zeae [4]) [%] | mortality (Heterodera zeae [5]) [%] | mortality (Heterodera zeae [6]) [%] | mortality (Heterodera zeae [7]) [%] | Activity (Heterodera zeae [8]) | Activity (Heterodera zeae [9]) | Activity (Heterodera zeae [10]) | mortality (Heterodera zeae [11]) [%] | mortality (Heterodera zeae [12]) [%] | Activity (Heterodera zeae [13]) | Activity (Heterodera zeae [14]) | mortality (Heterodera zeae [15]) [%] | mortality (Heterodera zeae [16]) [%] | mortality (Heterodera zeae [17]) [%] | mortality (Heterodera zeae [18]) [%] | Activity (Heterodera zeae [19]) | mortality (Heterodera zeae [20]) [%] | also measured
1 | COc1c(O[C@@H]2O[C@H](CO)[C@@H](O)[C@H](O)[C@H]2O)cc2oc(-c3ccc(O)c(O)c3)c(O)c(=O)c2c1O [PATULITRIN] | 50 | inactive | 0 | 20 | 0 | 0 | 40 | inactive | inactive | inactive | 0 | 50 | inactive | inactive | 10 | 0 | 10 | 0 | inactive | 20 | Activity (Heterodera zeae [21]): inactive; mortality (Heterodera zeae [22]): 0%; Activity (Heterodera zeae [23]): inactive; mortality (Heterodera zeae [24]): 50%; mortality (Heterodera zeae [25]): 10%; mortality (Heterodera zeae [26]): 20%; Activity (Heterodera zeae [27]): inactive; mortality (Heterodera zeae [28]): 0%; mortality (Heterodera zeae [29]): 0%; Activity (Heterodera zeae [30]): inactive; mortality (Heterodera zeae [31]): 0%; mortality (Heterodera zeae [32]): 0%; Activity (Heterodera zeae [33]): inactive; mortality (Heterodera zeae [34]): 40%; mortality (Heterodera zeae [35]): 20%; mortality (Heterodera zeae [36]): 20%
2 | O=c1c(O)c(-c2ccc(O)c(O)c2)oc2cc(O)cc(O)c12 [QUERCETIN] | 70 | inactive | 50 | 50 | 40 | 50 | 70 | inactive | inactive | inactive | 50 | 70 | inactive | inactive | 40 | 50 | 80 | 40 | inactive | 50 | Activity (Heterodera zeae [21]): inactive; mortality (Heterodera zeae [22]): 40%; Activity (Heterodera zeae [23]): inactive; mortality (Heterodera zeae [24]): 80%; mortality (Heterodera zeae [25]): 50%; mortality (Heterodera zeae [26]): 70%; Activity (Heterodera zeae [27]): inactive; mortality (Heterodera zeae [28]): 50%; mortality (Heterodera zeae [29]): 40%; Activity (Heterodera zeae [30]): inactive; mortality (Heterodera zeae [31]): 40%; mortality (Heterodera zeae [32]): 40%; Activity (Heterodera zeae [33]): inactive; mortality (Heterodera zeae [34]): 70%; mortality (Heterodera zeae [35]): 50%; mortality (Heterodera zeae [36]): 50%
3 | COc1ccc(C(=O)O)cc1 [p-ANISIC ACID] | 90 | inactive | 50 | 80 | 50 | 10 | 60 | inactive | inactive | inactive | 40 | 80 | inactive | inactive | 50 | 30 | 40 | 30 | inactive | 50 | Activity (Heterodera zeae [21]): inactive; mortality (Heterodera zeae [22]): 10%; Activity (Heterodera zeae [23]): inactive; mortality (Heterodera zeae [24]): 50%; mortality (Heterodera zeae [25]): 40%; mortality (Heterodera zeae [26]): 50%; Activity (Heterodera zeae [27]): inactive; mortality (Heterodera zeae [28]): 40%; mortality (Heterodera zeae [29]): 10%; Activity (Heterodera zeae [30]): inactive; mortality (Heterodera zeae [31]): 20%; mortality (Heterodera zeae [32]): 10%; Activity (Heterodera zeae [33]): inactive; mortality (Heterodera zeae [34]): 80%; mortality (Heterodera zeae [35]): 20%; mortality (Heterodera zeae [36]): 50%
